Bioassay records as filed in PubChem.
Many of the other results were omitted from the sample, so hits are more common in it than they were.
A1 apoptosis 2: A1 inhibitors via caspase activation, primary screen, cell-based, luminescence, HTS, two replicates. caspase activation, % (test concentration not listed). MEF A1-2A-BIM cells, caspase-Glo luminescence, 3 h; percent of clofoctol response, DMSO zero. 24,000 tested, under 10 active; in the data active = caspase activation above about 5.9%
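Material: mouse embryonic fibroblasts co-expressing A1 and BIM (A1-2A-BIM), primed for A1 dependence / Quantity: 2500 cells/well / Buffer or medium: RPMI-1640 growth medium with 10% FBS / Doses: 50 nL compound per well, pinned / Schedule: 3 h compound exposure at 37 °C / Signal: Caspase-Glo luminescence (DEVD substrate) / Measure: Caspase-3/7 activation, seen as rise in luminescence signal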
T cruzi HTS: inhibitors of intracellular Trypanosoma cruzi, primary screen, cell-based, plate reader, single point, set 2 | intracellular Trypanosoma cruzi in host cells | activity score (inhibition), % at 5.01 µM | hit rate 4.9% among 22,000 | AID 651903, 2012; in the data active = activity score above about 55%;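 also: parasites and compound incubated about four days before reading; 0% = median of neutral control wells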
INS-1E ATP HTS: protection of INS-1E cells from cytokine death, primary screen, ATP luminescence, single point; INS-1E cytokine-induced death, 48 h; normalised: neutral wells 0, positive control 100; AID 488910, 2010; hit rate 0.1% among 20,000; protection from cytokine-induced ATP loss, % at 10 µM;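 active = mean replicate protection from cytokine-induced ATP loss at least 50% and at least 75% of replicates each reaching 50%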
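Assay system: INS-1E rat cells / Quantity: 8000 cells per well / Medium: RPMI without phenol red, 5% FBS / Probe or stimulus: three-cytokine cocktail (IFN-γ, TNF-α, IL-1β) / Dosing: one compound concentration, pin transfer / Timing: 48 h co-treatment, 10 min post-lysis read / Technique: CellTiter-Glo luminescence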
Active calls of the source: *; · = not tested or not shown.

SMILES	A1 apoptosis 2	T cruzi HTS	INS-1E ATP HTS
COc1ccc(S(=O)(=O)Nc2ccc3c(c2)CC(=O)N([C@H](C)CO)C[C@@H](C)[C@@H](CN(C)S(=O)(=O)c2cccs2)O3)cc1	-1	77*	-1
COC(=O)C1=C/C(C)=C\C(C)N(Cc2ccc(OC)cc2)/C=C\1C(=O)OC (stereo unspecified)	-1	·	·
N#Cc1ccc(/C=N/NC(=O)CCCCC(=O)NO)cc1	0	5	-4
COC(=O)CCCCCCC(=O)N/N=C/c1ccc(OCc2ccccc2)cc1O	·	44	-12
COC(=O)CCCCCCC(=O)N/N=C/c1ccc(C(F)(F)F)cc1	·	-13	14
Cc1nc(S(=O)(=O)NC[C@@H]2CCCN(Cc3ccc(OCCO)cc3)C2)cn1C	0	·	·
C[C@@H]1CN([C@H](C)CO)C(=O)c2cccc(NC(=O)c3ccncc3)c2O[C@@H]1CN(C)Cc1ccc(Oc2ccccc2)cc1	-1	81*	-16
Cc1noc(C)c1S(=O)(=O)Nc1ccc2c(c1)C(=O)N([C@H](C)CO)C[C@H](C)[C@H](CN(C)C(=O)Nc1ccc(C(F)(F)F)cc1)O2	·	73*	·
C[C@@H]1CCCCO[C@@H](CN(C)Cc2ccc(Cl)c(Cl)c2)[C@@H](C)CN([C@H](C)CO)C(=O)c2cc(NC(=O)NC3CCCCC3)ccc2O1	1	66*	-16
COc1cc(/C=N/NC(=O)c2ccccc2O)ccc1O	·	-18	-31
O=C(NO)c1ccc(C(=O)N/N=C/c2ccc(CO)o2)cc1	1	-12	9
CN(C)CCCOc1ccc(/C=N/NC(=O)CCCCCCC(=O)Nc2ccccc2O)cc1	·	87*	-3
C[C@@H]1CN([C@H](C)CO)C(=O)Cc2cc(NC(=O)Nc3ccc4c(c3)OCO4)ccc2O[C@@H]1CN(C)Cc1ccc2c(c1)OCO2	0	22	-14
COc1ccc(S(=O)(=O)N(C)C[C@H]2Oc3ccc(NC(=O)Nc4cccc5ccccc45)cc3C(=O)N([C@@H](C)CO)C[C@@H]2C)cc1	·	3	1
COc1ccc(/C=N/NC(=O)c2cccc(C(=O)NO)c2)cc1	-2	1	-2
Cc1ccc(S(=O)(=O)N(C)C[C@@H]2Oc3ncc(C#Cc4ccccc4)cc3C(=O)N([C@H](C)CO)C[C@@H]2C)cc1	0	57*	-15
COC(=O)C(CC#Cc1ccc2c(c1)[C@]1(C(=O)N2)[C@H](c2ccc(O)cc2)N2[C@H](c3ccccc3)[C@H](c3ccccc3)OC(=O)[C@H]2[C@@H]1C(N)=O)C(=O)OC	-1	·	·
O=C(CCCCCC(=O)Nc1ccccc1O)N/N=C/C1=CCCCC1	0	·	·
Cc1ccc(S(=O)(=O)Nc2ccc3c(c2)CC(=O)N([C@H](C)CO)C[C@@H](C)[C@H](CN(C)Cc2ccc(-c4ccccc4)cc2)O3)cc1	1	54	-16
O=C(O)CCCCCCC(=O)NN=C1CCCCCCC1	-1	-21	8
COC(=O)CCCCCCC(=O)N=NC=C1C=CN(O)C=C1	·	-11	11
C[C@H]1CN([C@@H](C)CO)C(=O)c2cccc(NC(=O)c3ccncc3)c2O[C@@H]1CN(C)CC1CCCCC1	0	86*	-16
C[C@@H]1CN([C@@H](C)CO)C(=O)Cc2cc(NC(=O)Nc3ccc(F)cc3)ccc2O[C@H]1CN(C)Cc1ccc(C(=O)Nc2ccccc2N)cc1	-1	·	·
COc1cc(O)cc(OC)c1/C=N/NC(=O)CCCCCCC(=O)Nc1ccccc1O	-2	-14	-2
C[C@@H]1CCCCO[C@@H](CN(C)Cc2ccc(Cl)c(Cl)c2)[C@@H](C)CN([C@H](C)CO)C(=O)c2cc(NC(=O)Nc3ccc(F)cc3)ccc2O1	·	67*	-14
SMILES	A1 apoptosis 2	T cruzi HTS	INS-1E ATP HTS
O=S(=O)(N[C@@H]1CCN(Cc2ccc(OCCO)cc2)C1)c1cc(C(F)(F)F)ccc1Cl	0	·	·
C[C@@H]1CN([C@@H](C)CO)C(=O)Cc2cc(NC(=O)Nc3ccc(C(F)(F)F)cc3)ccc2O[C@H]1CN(C)Cc1ccc(-c2ccccc2)cc1	0	·	·
CC1(C)[C@H]2CC=C(/C=N\NC(=O)c3ccc(C(=O)NO)cc3)[C@@H]1C2	0	11	3
C[C@@H]1CN([C@@H](C)CO)C(=O)c2cccc(NC(=O)c3nc4ccccc4s3)c2O[C@@H]1CN(C)Cc1ccc(C(=O)O)cc1	·	-2	7
COc1ccc(NC(=O)Nc2ccc3c(c2)CC(=O)N([C@H](C)CO)C[C@@H](C)[C@@H](CN(C)Cc2ccc(C(F)(F)F)cc2)O3)cc1	·	67*	-11
O=C(N/N=C/c1ccc(C(F)(F)F)cc1)c1ccccc1O	-6	-1	-13
CC(=O)O[C@@H]1[C@H](c2ccc(=O)oc2)C2[C@H](C)C[C@H]3[C@@H](CC[C@@H]4C[C@@H](O)CC[C@@]43C)[C@]23O[C@H]13 (stereo partly specified)	0	·	·
Cc1noc(C)c1S(=O)(=O)Nc1ccc2c(c1)CC(=O)N([C@@H](C)CO)C[C@H](C)[C@@H](CN(C)Cc1ccc(C(F)(F)F)cc1)O2	·	61*	0
O=C(CCCCCC(=O)Nc1ccccc1O)N/N=C/c1cc(Br)c(O)c(Br)c1	·	-3	3
C[C@@H]1CCCCO[C@H](CN(C)Cc2ccc(Cl)c(Cl)c2)[C@@H](C)CN([C@@H](C)CO)C(=O)c2cc(NC(=O)c3ccccc3)ccc2O1	0	·	·
O=C(N=NC=C1C=CN(O)C=C1)c1ccccn1	0	-33	-4
C[C@H]1CN([C@@H](C)CO)C(=O)c2cccc(NC(=O)c3nc4ccccc4s3)c2O[C@@H]1CN(C)Cc1ccccc1	·	51	-34
N#Cc1ccc(/C=N/NC(=O)c2ccccn2)cc1	-9	-11	-15
CC(C)NC(=O)Nc1ccc2c(c1)C(=O)N([C@@H](C)CO)C[C@H](C)[C@@H](CN(C)Cc1ccc(C(=O)Nc3ccccc3N)cc1)O2	·	58*	-15
C[C@@H]1CN([C@@H](C)CO)C(=O)Cc2cc(N(C)C)ccc2O[C@H]1CN(C)Cc1ccc(C(=O)Nc2ccccc2N)cc1	0	·	·
C[C@@H]1CCCCO[C@H](CN(C)Cc2ccc(Cl)c(Cl)c2)[C@@H](C)CN([C@@H](C)CO)C(=O)c2cc(NC(=O)NC3CCCCC3)ccc2O1	0	·	·
C[C@H](CO)N1C[C@H](C)[C@H](CN(C)S(=O)(=O)c2ccc(F)cc2)Oc2ccc(NC(=O)Nc3ccc(C(F)(F)F)cc3)cc2CC1=O	1	69*	-67
C[C@@H]1CN([C@H](C)CO)C(=O)c2cc(NC(=O)Nc3cccc4ccccc34)ccc2O[C@H]1CN(C)Cc1ccc(Cl)c(Cl)c1	-1	58*	-34
